Source: ChEMBL document CHEMBL1125112, “Antitumor imidazotetrazines. 20. Preparation of the 8-acid derivative of mitozolomide and its utility in the preparation of active antitumor agents” (1990)

How the values were obtained:
TLX-5 [1] = test: In vivo antitumor activity against the TLX5 lymphoma cell line in mouse species CBA/CA after intraperitoneal administration (inoculum cells-2x10E5,sc) at the dose of 80 mg/kg on 5th day; assay type: functional
TLX-5 [2] = test: In vivo antitumor activity against the TLX5 lymphoma cell line in mouse species CBA/CA after intraperitoneal administration (inoculum cells-2x10E5,sc) at the dose of 40 mg/kg; assay type: functional
Method in brief: (§1)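 CBA/CA mice were inoculated with 2 × 10^5 TLX5 lymphoma cells. Drug given intraperitoneally in 10% Me2SO in arachis oil, 5 mice per dose, and the experiment lasted 60 days. Survivors at 60 days were recorded. T/C % = mean death day of treated animals / mean death day of control animals.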

TLX-5 [3] = test: In vivo antitumor activity against the TLX5 lymphoma cell line in mouse species CBA/CA after intraperitoneal administration (inoculum cells-2x10E5,sc) at the dose of 40 mg/kg on 5th day; assay type: functional
TLX-5 [4] = test: In vivo antitumor activity against the TLX5 lymphoma cell line in mouse species CBA/CA after intraperitoneal administration (inoculum cells-2x10E5,sc) at the dose of 320 mg/kg on 5th day; assay type: functional
TLX-5 [5] = test: In vivo antitumor activity against the TLX5 lymphoma cell line in mouse species CBA/CA after intraperitoneal administration (inoculum cells-2x10E5,sc) at the dose of 20 mg/kg on 5th day; assay type: functional
TLX-5 [6] = test: (§2) In vivo antitumor activity against the TLX5 lymphoma cell line in mouse species CBA/CA after intraperitoneal administration (inoculum cells-2x10E5,sc) at the dose of 160 mg/kg; assay type: functional
Method in brief: (§3)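 CBA/CA mice were implanted sc with 2 × 10^5 TLX5 lymphoma cells. Compound was given ip on day 3 in 10% Me2SO in arachis oil, over 60 days, in groups of 5. T/C% = mean death day of treated/mean death day of controls. Survivors to day 60 were counted.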

TLX-5 [7] = test: In vivo antitumor activity against the TLX5 lymphoma cell line in mouse species CBA/CA after intraperitoneal administration (inoculum cells-2x10E5,sc) at the dose of 80 mg/kg; assay type: functional; method in brief: as §1
TLX-5 [8] = test: (§4) In vivo antitumor activity against the TLX5 lymphoma cell line in mouse species CBA/CA after intraperitoneal administration (inoculum cells-2x10E5,sc) at the dose of 20 mg/kg; assay type: functional; method in brief: as §1
TLX-5 [9] = test: In vivo antitumor activity against the TLX5 lymphoma cell line in mouse species CBA/CA after intraperitoneal administration (inoculum cells-2x10E5,sc) at the dose of 10 mg/kg on 5th day; assay type: functional
TLX-5 [10] = test: In vivo antitumor activity against the TLX5 lymphoma cell line in mouse species CBA/CA after intraperitoneal administration (inoculum cells-2x10E5,sc) at the dose of 5 mg/kg on 5th day; assay type: functional
L1210 [11] = test: In vivo antitumor activity against the L1210 leukemia cell line in mouse species B6D2F1 after peroral administration (inoculum cells-10E5,ip) at the dose of 80 mg/kg on 10th day; assay type: functional; settings: route oral
Method in brief: (§5)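 B6D2F1 mice were inoculated with 10^5 L1210 leukemia cells, ip or iv as the line states. Compound was given orally as a suspension in 1% (carboxymethyl)cellulose in water, dosed on day 1 or 3, over 28–39 days. T/C% = mean death day of treated/mean death day of controls. Survivors to the end were counted in groups of 7–8.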

TLX-5 [12] = test: In vivo antitumor activity against the TLX5 lymphoma cell line in mouse species CBA/CA after intraperitoneal administration (inoculum cells-2x10E5,sc) at the dose of 320 mg/kg; assay type: functional; method in brief: as §1
TLX-5 [13] = test: In vivo antitumor activity against the TLX5 lymphoma cell line in mouse species CBA/CA after intraperitoneal administration (inoculum cells-2x10E5,sc) at the dose of 320 mg/kg on 3rd day
TLX-5 [14] = test: as §2; assay type: functional; method in brief: as §1; remark: listed apart in the source
TLX-5 [15] = test: In vivo antitumor activity against the TLX5 lymphoma cell line in mouse species CBA/CA after intraperitoneal administration (inoculum cells-2x10E5,sc) at the dose of 160 mg/kg on 5th day; assay type: functional
TLX-5 [16] = test: In vivo antitumor activity against the TLX5 lymphoma cell line in mouse species CBA/CA after intraperitoneal administration (inoculum cells-2x10E5,sc) at the dose of 10 mg/kg; assay type: functional
L1210 [17] = test: In vivo antitumor activity against the L1210 leukemia cell line in mouse species B6D2F1 after peroral administration (inoculum cells-10E5,iv) at the dose of 40 mg/kg on 7th day; assay type: functional; settings: route oral; method in brief: as §5
L1210 [18] = test: In vivo antitumor activity against the L1210 leukemia cell line in mouse species B6D2F1 after peroral administration (inoculum cells-10E5,iv) at the dose of 10 mg/kg on 7th day; assay type: functional; settings: route oral
L1210 [19] = test: In vivo antitumor activity against the L1210 leukemia cell line in mouse species B6D2F1 after peroral administration (inoculum cells-10E5,iv) at the dose of 10 mg/kg; assay type: functional; settings: route oral
L1210 [20] = test: In vivo antitumor activity against the L1210 leukemia cell line in mouse species B6D2F1 after peroral administration (inoculum cells-10E5,iv) at the dose of 20 mg/kg; assay type: functional; settings: route oral
L1210 [21] = test: In vivo antitumor activity against the L1210 leukemia cell line in mouse species B6D2F1 after peroral administration (inoculum cells-10E5,iv) at the dose of 40 mg/kg; assay type: functional; settings: route oral
L1210 [22] = test: In vivo antitumor activity against the L1210 leukemia cell line in mouse species B6D2F1 after peroral administration (inoculum cells-10E5,iv) at the dose of 20 mg/kg on 7th day; assay type: functional; settings: route oral; method in brief: as §5
L1210 [23] = test: In vivo antitumor activity against the L1210 leukemia cell line in mouse species B6D2F1 after peroral administration (inoculum cells-10E5,iv) at the dose of 50 mg/kg on 7th day; assay type: functional; settings: route oral; method in brief: as §5
L1210 [24] = test: In vivo antitumor activity against the L1210 leukemia cell line in mouse species B6D2F1 after peroral administration (inoculum cells-10E5,iv) at the dose of 100 mg/kg; assay type: functional; settings: route oral
L1210 [25] = test: In vivo antitumor activity against the L1210 leukemia cell line in mouse species B6D2F1 after peroral administration (inoculum cells-10E5,iv) at the dose of 200 mg/kg; assay type: functional; settings: route oral
L1210 [26] = test: In vivo antitumor activity against the L1210 leukemia cell line in mouse species B6D2F1 after peroral administration (inoculum cells-10E5,iv) at the dose of 200 mg/kg on 10th day; assay type: functional; settings: route oral; method in brief: as §5
L1210 [27] = test: In vivo antitumor activity against the L1210 leukemia cell line in mouse species B6D2F1 after peroral administration (inoculum cells-10E5,iv) at the dose of 100 mg/kg on 7th day; assay type: functional; settings: route oral; method in brief: as §5
L1210 [28] = test: In vivo antitumor activity against the L1210 leukemia cell line in mouse species B6D2F1 after peroral administration (inoculum cells-10E5,iv) at the dose of 50 mg/kg; assay type: functional; settings: route oral
L1210 [29] = test: In vivo antitumor activity against the L1210 leukemia cell line in mouse species B6D2F1 after peroral administration (inoculum cells-10E5,ip) at the dose of 10 mg/kg on 10th day; assay type: functional; settings: route oral; method in brief: as §5
L1210 [30] = test: In vivo antitumor activity against the L1210 leukemia cell line in mouse species B6D2F1 after peroral administration (inoculum cells-10E5,iv) at the dose of 200 mg/kg on 7th day; assay type: functional; settings: route oral; method in brief: as §5
TLX-5 [31] = test: In vivo antitumor activity against the TLX5 lymphoma cell line in mouse species CBA/CA after intraperitoneal administration (inoculum cells-2x10E5,sc) at the dose of 640 mg/kg on 5th day; assay type: functional
TLX-5 [32] = test: In vivo antitumor activity against the TLX5 lymphoma cell line in mouse species CBA/CA after intraperitoneal administration (inoculum cells-2x10E5,sc) at the dose of 640 mg/kg; assay type: functional; method in brief: as §1
TLX-5 [33] = test: as §4; assay type: functional; method in brief: as §3; remark: listed apart in the source
L1210 [34] = test: In vivo antitumor activity against the L1210 leukemia cell line in mouse species B6D2F1 after peroral administration (inoculum cells-10E5,iv) at the dose of 5 mg/kg on 7th day; assay type: functional; settings: route oral

Structure (SMILES)	Survivors (TLX-5 [1])	T/C (TLX-5 [2]) [%]	Survivors (TLX-5 [3])	Survivors (TLX-5 [4])	Survivors (TLX-5 [5])	T/C (TLX-5 [7]) [%]	T/C (TLX-5 [8]) [%]	Survivors (TLX-5 [15])	also measured
O=C(NC1CCCCC1)c1ncn2c(=O)n(CCCl)nnc12	1	125	0	0	0	>277	109		Survivors (TLX-5 [6]): 0
CNC(=O)c1ncn2c(=O)n(CCCl)nnc12	0						>154		Survivors (TLX-5 [9]): 0; Survivors (TLX-5 [10]): 0; Survivors (L1210 [11]): 0
CCSC(=O)c1ncn2c(=O)n(CCCl)nnc12	0	104	0		0	108	106	0	T/C (TLX-5 [12]): 125%; Survivors (TLX-5 [13]): 0; T/C (TLX-5 [14]): 119%
O=C(NCCCl)c1ncn2c(=O)n(CCCl)nnc12	0	>361	3		0		142		T/C (TLX-5 [16]): 103%; Survivors (L1210 [17]): 0; Survivors (L1210 [18]): 0; Survivors (TLX-5 [9]): 0; T/C (L1210 [19]): 121%; T/C (L1210 [20]): 183%; T/C (L1210 [21]): 227%; Survivors (L1210 [22]): 0
CC(C)(C)NC(=O)c1ncn2c(=O)n(CCCl)nnc12									Survivors (L1210 [23]): 0; T/C (L1210 [24]): 149%; T/C (L1210 [25]): 307%; Survivors (L1210 [26]): 0; Survivors (L1210 [27]): 0; T/C (L1210 [28]): 132%
CN(C)C(=O)c1ncn2c(=O)n(CCCl)nnc12					0			0	Survivors (L1210 [29]): 0; Survivors (L1210 [11]): 0
O=C(N[N+](=O)[O-])c1ncn2c(=O)n(CCCl)nnc12	0	101	0	0	0	118	109	2	T/C (TLX-5 [14]): >354%
O=C(NO)c1ncn2c(=O)n(CCCl)nnc12									T/C (L1210 [24]): 187%; T/C (L1210 [25]): 218%; Survivors (L1210 [27]): 0; Survivors (L1210 [30]): 0
O=C(NOCc1ccccc1)c1ncn2c(=O)n(CCCl)nnc12									Survivors (L1210 [23]): 0; T/C (L1210 [24]): 98%; T/C (L1210 [25]): 98%; Survivors (L1210 [27]): 0; Survivors (L1210 [30]): 0; T/C (L1210 [28]): 98%
[N-]=[N+]=NC(=O)c1ncn2c(=O)n(CCCl)nnc12	0	96	0		0	106	97	0	T/C (TLX-5 [16]): 101%; Survivors (TLX-5 [9]): 0
COC(=O)c1ncn2c(=O)n(CCCl)nnc12	0	110	0	0	0	110	106	0	T/C (TLX-5 [12]): 140%; T/C (TLX-5 [14]): 123%
CCOC(=O)CNC(=O)c1ncn2c(=O)n(CCCl)nnc12	0			0		96		0	T/C (TLX-5 [12]): 114%; Survivors (TLX-5 [31]): 0; T/C (TLX-5 [14]): 105%; T/C (TLX-5 [32]): 139%
O=C(Nc1ccccc1)c1ncn2c(=O)n(CCCl)nnc12	0		0	0	0			0	
NC(=O)c1ncn2c(=O)n(CCCl)nnc12 [MITOZOLOMIDE]									Survivors (L1210 [18]): 0; Survivors (TLX-5 [9]): 0; Survivors (TLX-5 [10]): 0; Survivors (TLX-5 [33]): 0; Survivors (L1210 [22]): 0; Survivors (L1210 [34]): 0
